TAAR1 agonist: agonists of human TAAR1; CHO RD-HGA16 TAAR1, Fluo-8 calcium fluorescence; vehicle wells 0%, saturating PEA agonist 100%; activation, % at 3 µM; 0.99% of 360,000 active; AID 624467;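 active = activation above the mean activation of all test compounds in the run plus 3 SD, cut at about 38% in these data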
Target sequence (Q96RJ0 whole entry, looked up): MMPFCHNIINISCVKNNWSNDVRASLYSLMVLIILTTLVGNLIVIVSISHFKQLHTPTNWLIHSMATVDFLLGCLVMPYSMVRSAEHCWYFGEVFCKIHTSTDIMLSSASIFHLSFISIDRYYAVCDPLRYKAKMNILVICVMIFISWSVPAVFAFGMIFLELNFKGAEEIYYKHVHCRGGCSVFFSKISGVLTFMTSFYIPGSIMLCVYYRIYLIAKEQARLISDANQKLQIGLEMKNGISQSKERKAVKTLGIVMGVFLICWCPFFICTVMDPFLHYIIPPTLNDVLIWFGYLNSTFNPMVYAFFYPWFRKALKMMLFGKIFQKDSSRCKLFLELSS
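System: CHO-derived RD-HGA16 cells with stable Gα16 and human TAAR1. Times: 17-24 h plating, Fluo-8 75 min 37 °C, 30 min RT. Measured by: calcium-sensitive Fluo-8 signal, excitation 470-495, emission 515-575 nm. Read-out basis: % activation relative to PEA EC100 response. Control set: DMSO and PEA EC100. Repeats: no replicates (n 1).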
OXTR potentiator: potentiates the human oxytocin receptor response; CHO-OTR cells, Fluo-8 calcium fluorescence, potentiator mode; 0% = oxytocin EC15, 100% = EC100; activation, % at 3 µM; 0.061% of 320,000 active; AID 2445;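 active = activation above that plate's cutoff, the mean activation of tested compounds plus 3 SD, cut at about 6.6% in these data, passing the limit was not always enough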;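 note: 100% uses oxytocin at 75 nM as the full agonist control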
Target sequence (P30559 whole entry, looked up): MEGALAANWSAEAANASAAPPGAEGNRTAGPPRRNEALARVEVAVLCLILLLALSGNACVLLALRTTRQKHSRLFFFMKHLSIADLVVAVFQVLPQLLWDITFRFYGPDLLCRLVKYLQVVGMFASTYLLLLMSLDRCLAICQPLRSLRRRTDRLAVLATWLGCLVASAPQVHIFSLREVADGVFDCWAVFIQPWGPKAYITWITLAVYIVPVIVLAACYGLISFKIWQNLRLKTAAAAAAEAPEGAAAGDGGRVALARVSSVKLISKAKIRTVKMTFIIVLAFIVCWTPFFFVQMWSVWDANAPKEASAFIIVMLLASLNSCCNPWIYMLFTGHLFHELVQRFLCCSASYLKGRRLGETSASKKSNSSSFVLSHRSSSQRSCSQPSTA
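Material: CHO-OTR cells, human receptor; compound dosing: single dose, 3.0 µM nominal final compound concentration; schedule: 6 min compound pre-incubation at room temperature, 100 s kinetic read; measured by: kinetic Fluo-8 calcium fluorescence; read-out basis: % activation vs EC15 and EC100 oxytocin; controls: EC15 oxytocin alone as 0%, 75 nM oxytocin as 100%; replicates: singlicate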
V1R ag counter: V1a receptor agonism, counter-screen for OXTR agonists; P37288; CHO-V1R cells, Fluo-8 calcium fluorescence, agonist mode; 0% DMSO, 100% 3 nM vasopressin; activation, % at 3 µM; 0.25% of 320,000 active; AID 2797;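 active = activation above the mean activation of all tested compounds plus 3 SD, per screening run, cut at about 20% in these data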;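 note: signal is peak over basal fluorescence ratio across a 100 second FLIPR read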
OXTR agonist: activates the human oxytocin receptor; P30559; CHO-OTR cells, Fluo-8 calcium fluorescence; normalized: DMSO 0%, oxytocin 100%; activation, % at 3 µM; 0.32% of 320,000 active; AID 2435;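 active = activation above the mean of all tested compounds plus 3 SD, cutoff set per screening run, cut at about 20% in these data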;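 note: peak over basal fluorescence ratio from a 100 s FLIPR kinetic read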
TAAR1 antag: antagonists of human TAAR1. 1.5% of 360,000 active. Q96RJ0. CHO RD-HGA16 TAAR1, Fluo-8 calcium fluorescence, antagonist. inhibition, % at 3 µM;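 active = inhibition above a per-plate cutoff, the mean inhibition of test compounds on that plate plus 3 SD, cut at about 49% in these data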;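 note: 0% = DMSO plus EC80 beta-PEA response and 100% = DMSO alone without agonist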
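Assay system: RD-HGA16 CHO cells with stable hTAAR1 and Gα16 / Reagent: EC80 β-phenethylamine stimulus / Doses: 3 µM, single point / Timing: dye loading 75 min at 37 °C, then 30 min room temperature / Measured by: Fluo-8 intracellular calcium dye fluorescence, real-time kinetic reads / Controls: vehicle wells and EC80 agonist wells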
TAAR1 ag confirm: human TAAR1 agonism, confirmed. shares compounds with TAAR1 agonist. activation, % at 3 µM. 82% of 2,400 active. CHO RD-HGA16 TAAR1, Fluo-8 calcium fluorescence; scaled: DMSO 0%, maximal phenethylamine 100%;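 active = activation above a cutoff set at the run's mean compound activation plus 3 SD, cut at about 39% in these data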
Ga16 ag counter: nonselective agonist in parental cells, TAAR1 agonist counter-screen | shares compounds with TAAR1 agonist | CHO-Ga16 parental, Fluo-8 calcium fluorescence; normalized to maximal ATP response, DMSO zero | activation, % at 3 µM | 50% of 2,400 active | AID 651787;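 active = activation above the run cutoff, the mean activation over all tested wells plus 3 SD, cut at about 12% in these data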;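 note: 0% = DMSO wells and 100% = maximal ATP response on the peak over basal ratio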
TAAR1 desens: counter-screen for human TAAR1 agonists: agonists that desensitize TAAR1; shares compounds with TAAR1 agonist; AID 651951; 46% of 2,400 active; CHO RD-HGA16 hTAAR1, Fluo-8 calcium, beta-PEA response inhibition; inhibition, % at 3 µM;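 active = inhibition above the run cutoff, the mean inhibition of all test compounds plus 3 SD, cut at about 49% in these data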;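 note: beta-PEA stimulus applied at its EC80; loss of beta-PEA calcium signal after compound pretreatment read as receptor desensitization; 0% = DMSO with beta-PEA at EC80 and 100% = DMSO alone without agonist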
Ga16 nonsel ant: nonselective Ga16 antagonism, counter-screen; CHO-Ga16 ATP-induced calcium, Fluo-8 fluorescence; shares compounds with TAAR1 agonist; 39% of 2,400 active; inhibition, % at 3 µM;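 active = inhibition above the plate's mean compound inhibition plus 3 SD, computed per plate, cut at about 22% in these data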;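 note: 0% = EC80 ATP with DMSO and 100% = DMSO wells without ATP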
An asterisk follows results filed as active; · = no result given. An excerpt weighted towards active compounds, which were near 2.3% of everything screened.

SMILES	TAAR1 agonist	OXTR potentiator	V1R ag counter	OXTR agonist	TAAR1 antag	TAAR1 ag confirm	Ga16 ag counter	TAAR1 desens	Ga16 nonsel ant
COc1ccc(C2=NN(c3ccc(C=O)cc3)C(c3ccccc3)C2)cc1 (centres undefined)	·	-11	1	-2	·	·	·	·	·
COc1ccc(CC(N)c2csc(Nc3nncc4ccccc34)n2)cc1 (centres undefined)	61*	·	·	·	37	82*	34*	52*	32*
O=C(N[C@H](Cc1ccccc1)C(=O)NCc1ccc(OC(F)(F)F)cc1)[C@H]1O[C@@H](n2ccc(=O)[nH]c2=O)[C@H](O)[C@@H]1O	0	·	·	·	-16	·	·	·	·
Cc1cccc(Cc2ccc(Cl)nn2)c1	7	-10	0	0	6	·	·	·	·
COc1ccc(-c2cc(C(=O)NCc3ccc(F)cc3)[nH]n2)c(C)c1	2	·	·	·	-15	·	·	·	·
Cc1ccc(NC(=O)Cn2sc3nc(C)cc(C)c3c2=O)c(Cl)c1	25	-7	6	4	-11	·	·	·	·
CC(C)C[C@H]1CN=C(Nc2ccccc2)N1CC1CCCCCC1	49*	-5	9	13	11	29	16*	19	22*
Cc1[nH]c2ccccc2c1CC(=O)Nc1ccc(N(C)c2cccnc2)c(-c2cccc(Cl)c2)c1	4	·	·	·	-8	·	·	·	·
CCOC(=O)C1(CC2CCCCO2)CCN(Cc2cc3ccccc3[nH]2)CC1 (centres undefined)	149*	-20	28*	31*	105*	114*	98*	104*	95*
CCOc1ccc(NC(=O)N2CCc3ccccc3C2)cc1	51*	2	0	-2	-3	54*	0	12	12
Cn1cc(CN2CCC(C(=O)NC(c3ccc(F)cc3)c3ccc4ccccc4n3)CC2)c2ccccc21 (centres undefined)	53*	·	·	·	52*	-4	32*	104*	52*
COc1ccc(NC(=O)C(=O)NCC(c2ccco2)N2CCc3ccccc3C2)cc1OC (centres undefined)	56*	6	-1	0	-10	48*	2	16	12
O=C(Nc1ccccc1)C1CCCN1/C=C/C(=O)C(F)(F)F (centres undefined)	0	0	0	1	-9	·	·	·	·
COc1ccc(C2(c3ccc(OC)cc3)NC(=O)N(CC(=O)Nc3ccc(OC(F)F)cc3)C2=O)cc1	4	-9	4	2	-13	·	·	·	·
CC(C)(C)c1ccc(C(=O)NC(=S)NNC(=O)c2cccs2)cc1	174*	-11	93*	101*	105*	159*	129*	107*	102*
O=C(Nc1nnc(-c2ccc(Cl)cc2)o1)c1nc2ccccc2s1	92*	-7	6	5	29	85*	71*	50*	54*
Cc1ccc(-c2c(C(=O)N/N=C/c3ccoc3)nnn2-c2nonc2N)cc1	73*	-5	10	6	20	87*	59*	14	6
OC(CNCCc1ccc(Cl)cc1)COCc1ccco1 (centres undefined)	56*	-2	0	1	2	67*	1	26	6
CCC(C(=O)NC1CC1)n1nc(C)c2c(C)n(-c3ccccc3)nc2c1=O (centres undefined)	1	-7	1	-1	-9	·	·	·	·
COc1ccc(C(=O)NC(=S)NNC(=O)[C@H]2C[C@@H]2c2ccccc2)cc1OC	121*	-12	3	3	49*	90*	70*	70*	43*
O=S(=O)(NCCc1csc(-c2ccccc2)n1)c1ccc2c(c1)OCCO2	94*	-17	7	6	34	62*	43*	32	24*
Cc1cccc(C)c1-n1nnnc1C1(C)CCC(=O)N1c1ccc(N2CCOCC2)cc1 (centres undefined)	0	·	·	·	5	·	·	·	·
Cc1cc(=O)nc2c3ccccc3n(CC(=O)NCCCN3CCCCC3C)n12 (centres undefined)	1	-5	1	5	7	·	·	·	·
NNC(=S)NCCc1ccccc1	·	4	0	0	·	·	0	·	4
c1ccc(C2(CN3CCNC[C@@H]3CC3CCCCC3)CC2)cc1	13	4	2	3	14	·	·	·	·
SMILES	TAAR1 agonist	OXTR potentiator	V1R ag counter	OXTR agonist	TAAR1 antag	TAAR1 ag confirm	Ga16 ag counter	TAAR1 desens	Ga16 nonsel ant
CCn1c(C)nc2cc(C(=O)NNC(=O)Nc3ccc(Cl)cc3)ccc21	45*	-1	0	0	19	68*	3	57*	14
CCOc1ccc(-c2c(C(=O)N/N=C/c3ccccc3)nnn2-c2nonc2N)cc1	51*	-6	-1	-2	-15	43*	30*	13	15
O=C(Cn1cnc([N+](=O)[O-])c1)NCCc1ccccc1	·	2	0	0	·	·	1	·	-2
O=C(Cc1ccccc1)Nc1cccc(-c2nnc(-c3ccco3)o2)c1	22	-8	2	-1	35	·	·	·	·
CCCCc1cc(=O)oc2cc(C)cc(OCC(=O)N[C@@H](CSCc3ccccc3)C(=O)O)c12	60*	-3	1	0	15	84*	44*	28	14
COC(=O)c1ccc(CNC(=O)C2CCC(=O)N(CCc3ccccc3)C2)cc1 (centres undefined)	4	·	·	·	-7	·	·	·	·
COCCCOc1cc(NCc2ccccc2)c2ncn(C(C)C)c2c1	15	-5	0	-1	-9	·	·	·	·
COc1cccc(-c2noc(CCC(=O)N3CCN(c4cc(C)ccc4C)CC3)n2)c1	3	·	·	·	36	·	·	·	·
OCCNc1nc(Nc2ccccc2)nc2ccccc12	97*	-6	0	9	92*	89*	2	98*	11
CCC(C)[C@H]1CNCCN1CCc1cc(C(F)(F)F)cc(C(F)(F)F)c1 (some centres undefined)	49*	-8	15	16	-36	59*	23*	3	10
